Measurements taken from ChEMBL document CHEMBL2150957, “Substrate-Selective Inhibition of Cyclooxygenase-2: Development and Evaluation of Achiral Profen Probes” (ACS Med Chem Lett, 2012).

Experiments:
[1] = target: T1, Prostaglandin G/H synthase 2 (Mus musculus) (UniProt Q05769); experiment: Inhibition of mouse COX2-mediated arachidonic acid oxygenation at 10 uM preincubated for 3 mins before […] measured after 30 seconds
T1 sequence (whole entry): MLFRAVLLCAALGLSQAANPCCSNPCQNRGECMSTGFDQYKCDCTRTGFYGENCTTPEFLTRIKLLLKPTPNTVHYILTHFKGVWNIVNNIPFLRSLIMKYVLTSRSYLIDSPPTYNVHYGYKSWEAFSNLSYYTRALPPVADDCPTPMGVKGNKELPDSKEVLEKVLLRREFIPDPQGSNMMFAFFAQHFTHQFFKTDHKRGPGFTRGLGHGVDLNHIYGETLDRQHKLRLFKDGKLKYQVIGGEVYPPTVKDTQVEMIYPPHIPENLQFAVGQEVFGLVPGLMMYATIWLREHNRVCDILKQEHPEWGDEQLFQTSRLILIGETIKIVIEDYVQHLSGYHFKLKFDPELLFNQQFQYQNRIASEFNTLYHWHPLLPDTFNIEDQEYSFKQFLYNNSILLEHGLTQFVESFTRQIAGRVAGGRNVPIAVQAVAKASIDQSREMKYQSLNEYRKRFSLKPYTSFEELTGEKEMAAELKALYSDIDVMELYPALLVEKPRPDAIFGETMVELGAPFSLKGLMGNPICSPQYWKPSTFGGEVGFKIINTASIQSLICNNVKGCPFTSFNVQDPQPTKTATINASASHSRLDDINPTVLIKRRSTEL
Procedure, shortened: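 Purified murine COX-2 (40 nM) preincubated 3 min with inhibitor (10 μM) in DMSO, with a solvent control. Arachidonic acid (5 μM) then added and reacted 30 s at 37 °C. Percent inhibition of AA oxygenation. Mean ± standard deviation, n = 6.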

[2] = target: T1, Prostaglandin G/H synthase 2 (Mus musculus); experiment: Inhibition of mouse COX2-mediated 2-arachidonoylglycerol oxygenation at 10 uM preincubated for 3 mins before 2-arachidonoylglycerol addition measured after 30 seconds relative to control
Procedure, shortened: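 Purified murine COX-2 (40 nM) preincubated 3 min with inhibitor in DMSO, with a solvent control. 2-AG (5 μM) then added and reacted 30 s at 37 °C. Value is the maximum inhibition at 10 μM inhibitor. Mean ± standard deviation, n = 6.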

[3] = Plasma concentration in C57BL/6 mouse at 10 mg/kg, ip after 2 hrs; format: ADME, organism-based; set-up: dose 10 mg/kg, route intraperitoneal
Procedure, shortened: (§1)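 Single i.p. injection in C57BL/6 mice. Blood sampled at 1, 2 and 4 h after dosing and plasma compound concentration measured. n = 3 at 1 h, 2 at 2 h, 3 at 4 h.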

[4] = Plasma concentration in C57BL/6 mouse at 10 mg/kg, ip after 1 hr; format: ADME, organism-based; set-up: dose 10 mg/kg, route intraperitoneal; procedure, shortened: as §1
Plasma = experiment: Metabolic stability of the compound in C57BL/6 mouse plasma assessed as parent compound level at 10 mg/kg, ip after 16 hrs; format: ADME, organism-based; set-up: dose 10 mg/kg, route intraperitoneal; conditions: in vivo
Procedure, shortened: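 Blood collected at 72 h, i.e. 16 h after the last injection. Plasma analysed for the dosed compound and, where applicable, its stereoinversion product (S)-flurbiprofen.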

[5] = Plasma concentration in C57BL/6 mouse at 10 mg/kg, ip after 4 hrs; format: ADME, organism-based; set-up: dose 10 mg/kg, route intraperitoneal; procedure, shortened: as §1
[6] = target: T1, Prostaglandin G/H synthase 2 (Mus musculus); experiment: Inhibition of COX2-mediated arachidonic acid oxygenation in LPS/IFN-gamma-stimulated mouse RAW264.7 cells assessed as AA to PGE2/PGD2 conversion at 25 uM treated 2 hrs after LPS/IFN-gamma stimulation measured after 6 hrs; format: cell-based
Procedure, shortened: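 RAW 264.7 macrophages stimulated with lipopolysaccharide and interferon γ to generate endogenous AA and 2-AG. Inhibitor added to the medium at varying doses 2 h after stimulation. Medium collected 6 h after stimulation; prostaglandin levels quantified by LC-MS-MS.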

SMILES | inhibition [1] [%] | Imax [2] [%] | also measured
CC(C)Cc1ccc(C2(C(=O)O)CC2)cc1 | 10 | 45 | –
O=C(O)Cc1cccc(Oc2ccccc2)c1 | 24 | 68 | –
O=C(O)Cc1ccc(-c2ccccc2)c(F)c1 [DESMETHYLFLURBIPROFEN] | 7 | – | concentration at 2 h [3]: 50 µM; concentration at 1 h [4]: 68 µM; Stability (Plasma): Unstable; concentration at 4 h [5]: 6 µM
CC(C)Cc1ccc(C(C)(C)C(=O)O)cc1 | 5 | 5 | –
CC(C)(C(=O)O)c1cccc(C(=O)c2ccccc2)c1 | 32 | – | –
O=C(O)C1(c2cccc(Oc3ccccc3)c2)CC1 | 15 | – | –
O=C(O)C1(c2ccc(-c3ccccc3)c(F)c2)CC1 | 0 | 87 | inhibition [6]: 55%
O=C(c1ccccc1)c1cccc(C2(C(=O)O)CC2)c1 | 10 | 75 | –
CC(C)Cc1ccc(CC(=O)O)cc1 | 14 | – | –

Now from value to compound, other results behind:

inhibition [1] [%] | Imax [2] [%] | SMILES | also measured
16 | – | COc1ccc2cc(CC(=O)O)ccc2c1 | –
5 | – | CC(C)(C(=O)O)c1ccc(-c2ccccc2)c(F)c1 | inhibition [6]: 40%
6 | 77 | COc1ccc2cc(C3(C(=O)O)CC3)ccc2c1 | –
7 | 12 | COc1ccc2cc(C(C)(C)C(=O)O)ccc2c1 | –
10 | – | O=C(O)Cc1cccc(C(=O)c2ccccc2)c1 | –
17 | 65 | CC(C)(C(=O)O)c1cccc(Oc2ccccc2)c1 | –
